# Results: article PMC11215724 (Journal of Medicinal Chemistry, 2024)
# Tests used:
# [1] = starting compounds; cited from earlier work
# Stability in DMSO = assay type: physicochemical
# Aggregation by NMR = assay type: physicochemical; settings: Tris buffer
# Procedure, shortened: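 Compound aggregation checked by WaterLOGSY in the NMR binding-assay buffer at three theoretical concentrations, with 200 μM 4-trifluoromethyl benzoic acid as internal reference. Solubility was checked in PBS and Tris buffer by ¹H 1D spectra. Data were processed with 2 Hz exponential line broadening before Fourier transformation.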
# A375 = assay: Cell viability assay, A375 melanoma cell line; assay type: cell-based; settings: A375 cells
# WM3248 = assay: Cell viability assay, WM3248 melanoma cell line; assay type: cell-based; settings: WM3248 cells
# Mouse pharmacokinetics = assay type: in vivo; settings: single I.V. 3 mg/kg or P.O. 10 mg/kg
# Procedure, shortened: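 Single dose to mice, either intravenous at 3 mg/kg or oral at 10 mg/kg. Three animals per time point. Plasma concentration–time profiles were used for observed and calculated PK parameters. Animals were watched for treatment-related toxicological signs throughout.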
# [2] = system: SKM28, SKMel3, WM3248, A375, SW480; assay: Cell viability assay, all five cancer cell lines together; assay type: cell-based
# SKMel3 = assay: Cell viability assay, SKMel3 melanoma cell line; assay type: cell-based; settings: read-out: IC50 SKMel3; SKMel3 cells
molecule,measurement,setting,value
FC(F)(F)c1cccc(Nc2cc(-c3ccccc3)nc(C3CCNCC3)n2)c1 [ARN25062],aggregation by NMR at 100 μM,[1],showed aggregation
"FC(F)(F)c1cccc(Nc2nc(C3=CCNCC3)nc(-c3ccsc3)n2)c1 [Compound 11, 4-(1,2,3,6-Tetrahydropyridin-4-yl)-6-(thiophen-3-yl)-N-(3-(trifluoromethyl)phenyl)-1,3,5-triazin-2-amine]",stability in DMSO,Stability in DMSO,slight instability in DMSO
"Cn1ccc2ccc(Nc3cc(-c4ccccc4)nc(C4CCNCC4)n3)cc21 [Compound 25, 1-Methyl-N-(6-phenyl-2-(piperidin-4-yl)pyrimidin-4-yl)-1H-indol-6-amine]",aggregation by NMR (50 μM),Aggregation by NMR,showed aggregation
"4-(1-Methyl-1H-imidazol-5-yl)-6-(piperidin-4-yl)-N-(3-(trifluoromethyl)phenyl)-1,3,5-triazin-2-amine [Compound 8]",effect on A375 (in words),A375,annihilating the effect on A375
same,IC50,A375; read-out: IC50 A375,> 100 µM
same,decrease of activity on WM3248 compared to 1,WM3248,~10 fold
"FC(F)(F)c1cc(Nc2nc(-c3ccccc3)cc(C3CCNCC3)n2)ccn1 [Compound 20, 4-Phenyl-6-(piperidin-4-yl)-N-(2-(trifluoromethyl)pyridin-4-yl)pyrimidin-2-amine]",tolerability during the PK studies,Mouse pharmacokinetics,well tolerated by all animals
CN(C)c1cccc(Nc2cc(-c3ccccc3)nc(C3CCNCC3)n2)c1 [ARN22089],aggregation by NMR at 100 μM,[1],showed aggregation
"4-(Piperidin-4-yl)-6-(pyrrolidin-2-yl)-N-(3-(trifluoromethyl)phenyl)-1,3,5-triazin-2-amine [Compound 10]",antiproliferative activity in the cancer cell lines (in words),[2],complete loss of activity
same,IC50,SKMel3,> 100 µM
"COc1ccc(Nc2nc(-c3ccccc3)cc(C3CCNCC3)n2)cc1OC [Compound 15, N-(3,4-Dimethoxyphenyl)-4-phenyl-6-(piperidin-4-yl)pyrimidin-2-amine]",tolerability during the PK studies,Mouse pharmacokinetics,well tolerated by all animals
